The source made the active and inactive calls. No cut-off for these calls is given here.

One test relates to JVM-2. Description: Antiproliferative activity against human JVM-2 cells assessed as cell growth inhibition incubated for 6 days by celltiter-glo assay. The test is classed as functional. The settings on record: JVM-2, 144 h, time 6 day. An outline of the steps:
(§1)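 Cells seeded in 384-well plates at an optimized density and held 24 h. Day 0: treated in duplicate with a 20-point two-fold series (top dose ≤29 μM, ≤0.15% DMSO) and incubated 6 days. CellTiter-Glo luminescence read at Day 0 and Day 6. Four-parameter fit. gIC50 = midpoint of the growth window between DMSO and T0. Curves required ≥1.5 population doublings.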
Background: In ATP-based viability assays light output follows the ATP content of the culture.

The test system of the next test is SF-295. Description: Antiproliferative activity against human SF-295 cells assessed as cell growth inhibition incubated for 6 days by celltiter-glo assay. The test is classed as functional. The settings on record: SF-295, 144 h, time 6 day. The procedure, abridged: as §1
The subject of a further test is MDA-MB-231. Description: Antiproliferative activity against human MDA-MB-231 cells assessed as cell growth inhibition incubated for 6 days by celltiter-glo assay. In kind it is functional. The settings on record: MDA-MB-231, 144 h, time 6 day. An outline of the steps:
as §1

Test [1] in a line: Antiproliferative activity against human PER-624 cells assessed as cell growth inhibition incubated for 6 days by celltiter-glo assay. The test is classed as functional. The settings on record: PER-624, 144 h, time 6 day. An outline of the steps: as §1
Another test relates to HCC70. The test is described as follows: Antiproliferative activity against human HCC70 cells assessed as cell growth inhibition incubated for 6 days by celltiter-glo assay. To be noted: HCC70, 144 h, time 6 day. The test is classed as functional. The procedure, abridged:
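Cells were seeded in 384-well plates and incubated 24 h, then treated in duplicate with a 20-point, 2-fold dilution series (top dose ≤29 μM, ≤0.15% DMSO) for 6 days. CellTiter-Glo luminescence was read on day 0 and day 6. A 4-parameter fit was used, and curves needed at least 1.5 population doublings. gIC50 is the midpoint of the growth window between DMSO and T0.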

In another test the test system is SU-DHL-8. Description: Antiproliferative activity against human SU-DHL-8 cells assessed as cell growth inhibition incubated for 6 days by celltiter-glo assay. In kind it is functional. The settings on record: SU-DHL-8, 144 h, time 6 day. The procedure, abridged:
as §1

The subject of the next test is Rec1. Description: Antiproliferative activity against human REC1 cells assessed as cell growth inhibition incubated for 6 days by celltiter-glo assay. In kind it is functional. To be noted: Rec1, 144 h, time 6 day. The procedure, abridged: as §1
In the next test the test system is Maver1. Description: Antiproliferative activity against human MAVER-1 cells assessed as cell growth inhibition incubated for 6 days by celltiter-glo assay. To be noted: Maver1, 144 h, time 6 day. The test is classed as functional. An outline of the steps:
as §1

Another test concerns WSUDLCL2. The test is described as follows: Antiproliferative activity against human WSUDLCL2 cells assessed as cell growth inhibition incubated for 6 days by celltiter-glo assay. In kind it is functional. The settings on record: WSUDLCL2, 144 h, time 6 day. The procedure, abridged: as §1
In another test the test system is MCF7. Description: Induction of cell cycle arrest in human MCF7 cells assessed as increase in sub-2N cell population measured upto 5000 nM measured for 7 to 10 days by propidium iodide staining based flow cytometric analysis. To be noted: time 7-10 day. In kind it is functional.
A further test has as its system U-2940. Description: Antiproliferative activity against human U-2940 cells assessed as cell growth inhibition incubated for 6 days by celltiter-glo assay. The settings on record: U-2940, 144 h, time 6 day. The test is classed as functional. An outline of the steps:
as §1

Another test deals with SU-DHL10. The test is described as follows: Antiproliferative activity against human SU-DHL-10 cells assessed as cell growth inhibition incubated for 6 days by celltiter-glo assay. The test is classed as functional. To be noted: SU-DHL10, 144 h, time 6 day. An outline of the steps: as §1
The next test concerns SU.86.86. The test is described as follows: Antiproliferative activity against human SU-86-86 cells assessed as cell growth inhibition incubated for 10 days. The test is classed as functional. The settings on record: SU.86.86, 240 h, time 10 day.
The test system of another test is 639-V. Description: Antiproliferative activity against human 639-V cells assessed as cell growth inhibition incubated for 10 days. In kind it is functional. To be noted: 240 h, time 10 day. The procedure, abridged: (§2)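 Cells kept in RPMI-1640 with 10% FBS, 2 mM L-alanyl-L-glutamine and 1 mM Na pyruvate (or a special medium) at 37°C, 5% CO2. Compound added 24 h after seeding, 10 concentrations in 3.16-fold dilution, 0.1% DMSO final. Medium replaced and cells re-dosed at 168 h; 240 h incubation. Nuclei fixed, dye-stained and imaged. gIC50 = growth midway between untreated and time-zero cell counts, from a 4-parameter fit.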

The next test has as its system HT-3. The test is described as follows: Antiproliferative activity against human HT-3 cells assessed as cell growth inhibition incubated for 10 days. In kind it is functional. To be noted: HT-3, 240 h, time 10 day. An outline of the steps: (§3)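 Outsourced panel run in 384-well plates. Cells were grown in RPMI-1640/10% FBS or a special medium at 37°C, 5% CO2. Compound was added 24 h after seeding as a 10-point, 3.16-fold series in 0.1% DMSO. Medium was refreshed and cells re-dosed at 168 h, with a time-zero plate kept. At 240 h cells were fixed, nuclei stained and imaged. gIC50 is growth midway between untreated and time zero, from a 4-parameter fit.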

The test system of the next test is NCI-H520. The test is described as follows: Antiproliferative activity against human NCI-H520 cells assessed as cell growth inhibition incubated for 10 days. The test is classed as functional. The settings on record: NCI-H520, 240 h, time 10 day.
Another test deals with SW-620. The test is described as follows: Antiproliferative activity against human SW620 cells assessed as cell growth inhibition incubated for 10 days. The test is classed as functional. To be noted: SW-620, 240 h, time 10 day.
Another test relates to BHT-101. Description: Antiproliferative activity against human BHT-101 cells assessed as cell growth inhibition incubated for 10 days. In kind it is functional. The settings on record: BHT-101, 240 h, time 10 day. An outline of the steps:
as §2

A further test has as its system YAPC. Description: Antiproliferative activity against human YAPC cells assessed as cell growth inhibition incubated for 10 days. In kind it is functional. The settings on record: 240 h, time 10 day.
The test system of a further test is DMS-114. Description: Antiproliferative activity against human DMS-114 cells assessed as cell growth inhibition incubated for 10 days. The test is classed as functional. The settings on record: DMS-114, 240 h, time 10 day. An outline of the steps:
as §3

For test [2], the target named is Protein arginine N-methyltransferase 5 (Homo sapiens) (UniProt O14744). Description: Inhibition of PRMT5 in human Z138 cells expressing full length MDM4 assessed as effect on p53 level at 1 uM incubated for 4 days by Western blot analysis. The settings on record: time 4.0 day. The test is classed as cell-based. (A western blot detects proteins with antibodies after separation by electrophoresis.)

Another test has as its system ARH-77. The test is described as follows: Antiproliferative activity against human ARH-77 cells assessed as cell growth inhibition incubated for 10 days. In kind it is functional. To be noted: ARH-77, 240 h, time 10 day. An outline of the steps:
as §2

The next test deals with RPMI-6666. The test is described as follows: Antiproliferative activity against human RPMI-6666 cells assessed as cell growth inhibition incubated for 10 days. The settings on record: RPMI-6666, 240 h, time 10 day. In kind it is functional.
The next test relates to HeLa. The test is described as follows: Antiproliferative activity against human HeLa cells assessed as cell growth inhibition incubated for 10 days. The test is classed as functional. To be noted: 240 h, time 10 day. An outline of the steps:
as §3

The next test concerns SW900. The test is described as follows: Antiproliferative activity against human SW900 cells assessed as cell growth inhibition incubated for 10 days. In kind it is functional. To be noted: SW900, 240 h, time 10 day.
The next test deals with KLE. Description: Antiproliferative activity against human KLE cells assessed as cell growth inhibition incubated for 10 days. In kind it is functional. The settings on record: 240 h, time 10 day. The procedure, abridged: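 Cells grown in RPMI-1640 with 10% FBS, 2 mM L-alanyl-L-glutamine and 1 mM Na pyruvate (or special medium) at 37°C, 5% CO2. Compound was added 24 h after seeding, with a parallel time-zero plate. Medium was replaced and the compound re-dosed at 168 h. Dosing used 10 concentrations (3.16-fold dilutions, 0.1% DMSO) over a 240 h incubation. Nuclei were stained and imaged. gIC50 is growth midway between untreated and time-zero, from a 4-parameter fit.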

The target in test [3] is Protein arginine N-methyltransferase 5 (Homo sapiens) (UniProt O14744). The test is described as follows: Inhibition of PRMT5 in p53 knockout human Z138 cells at 1 to 100000 nM incubated for 3 to 6 days. In kind it is cell-based. The settings on record: dose 1-100000 nM, time 3-6 day.
In a further test the test system is HepG2. The test is described as follows: Antiproliferative activity against human HepG2 cells assessed as cell growth inhibition incubated for 10 days. The test is classed as functional. To be noted: HepG2, 240 h, time 10 day. The procedure, abridged: as §3
A short description of test [4]: Antiproliferative activity against human TE 381.T cells assessed as cell growth inhibition incubated for 10 days. The settings on record: 240 h, time 10 day. In kind it is functional.

Protein arginine N-methyltransferase 5 (Homo sapiens), sequence (O14744 whole entry): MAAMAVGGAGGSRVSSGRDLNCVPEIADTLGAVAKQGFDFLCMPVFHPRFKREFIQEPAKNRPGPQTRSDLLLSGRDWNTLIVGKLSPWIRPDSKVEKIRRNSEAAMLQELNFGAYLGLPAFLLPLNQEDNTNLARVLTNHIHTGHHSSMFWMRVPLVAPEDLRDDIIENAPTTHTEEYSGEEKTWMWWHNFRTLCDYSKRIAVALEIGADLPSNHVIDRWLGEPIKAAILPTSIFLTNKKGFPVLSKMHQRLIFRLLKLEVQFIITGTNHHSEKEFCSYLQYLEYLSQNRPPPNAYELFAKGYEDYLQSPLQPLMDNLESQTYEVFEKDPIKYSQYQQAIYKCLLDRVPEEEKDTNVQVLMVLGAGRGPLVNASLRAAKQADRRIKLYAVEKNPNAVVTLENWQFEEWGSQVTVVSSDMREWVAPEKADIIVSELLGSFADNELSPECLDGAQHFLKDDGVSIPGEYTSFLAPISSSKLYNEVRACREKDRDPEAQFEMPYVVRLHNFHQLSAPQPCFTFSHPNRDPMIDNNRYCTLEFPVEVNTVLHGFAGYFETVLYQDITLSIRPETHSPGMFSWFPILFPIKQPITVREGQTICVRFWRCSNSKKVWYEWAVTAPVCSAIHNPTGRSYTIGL

Usually GI50 stands for the concentration giving 50% growth inhibition. On to `CC(=O)N1CCC(Nc2cc(C(=O)NC[C@H](O)CN3CCc4ccccc4C3)ncn2)CC1` [PEMRAMETOSTAT], for which the GI50 turned out to be 9 nM in the test with JVM-2; 24700 nM with SF-295; 544 nM in the test on MDA-MB-231; 524 nM in test [1]; 130 nM with HCC70; 53 nM in the test with SU-DHL-8. The GI50 came to 2110 nM with Rec1; 85 nM in the test with Maver1; 82 nM in the test with WSUDLCL2; 10200 nM with U-2940; 54 nM in the test on SU-DHL10. Moreover, the result with MCF7 was Active.
Take `O=C(NC[C@H](O)CN1CCc2ccccc2C1)c1ccnc(NC2CCC2)c1`: the concentration for 50% growth inhibition (GI50) in the test with JVM-2 was 172 nM; in the test with SF-295, 9840 nM; in the test with SU.86.86 it was 934 nM; in the test on 639-V it was 342 nM; with MDA-MB-231 it was 2930 nM; with HT-3, 10000 nM. Moreover, the GI50 is 526 nM in test [1]; 15.6 nM in the test on NCI-H520; 5640 nM in the test with SW-620; 522 nM in the test on HCC70; 214 nM in the test with BHT-101; 1220 nM in the test with SU-DHL-8. The GI50 was found to be 168 nM with YAPC; 1010 nM with DMS-114; 1990 nM in the test with Rec1; 133 nM with Maver1; 651 nM in the test with WSUDLCL2; 44.4 nM in the test on ARH-77. Also, the 50% growth inhibitory concentration (GI50) amounted to 2350 nM in the test with U-2940; 748 nM with RPMI-6666; 495 nM with SU-DHL10; 230 nM in the test with HeLa; 3250 nM in the test on SW900; 10000 nM in the test on KLE. Further, the GI50 with HepG2 is 214 nM; in test [4], 147 nM. In test [2], the inhibition result was “inactive”. Besides, the inhibition entry in test [3] was “Active”.
